The values that follow come from ChEMBL document CHEMBL4406821, “Novel dual inhibitors targeting CDK4 and VEGFR2 synergistically suppressed cancer progression and angiogenesis” (Eur J Med Chem, 2019).

The subject of data set [1] is Mus musculus. Briefly: Antiangiogenic activity in Matrigel plug angiogenic BALB/c mouse assessed as reduction in blood vessel formation at 10 to 20 mg/kg, sc measured after 10 days by Matrigel plug assay. It counts as functional, organism-based. In outline: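 Balb/c mice, 5 weeks old, were injected subcutaneously with 750 µL of a 2:1 mix of growth factor-reduced Matrigel and compound (10 or 20 mg/kg) or vehicle. Plugs were harvested after 10 days and the subcutaneous vessels photographed.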

The nature of data set [2]: AUMC (0 to t) in Sprague-Dawley rat at 10 mg/kg at 10 mg/kg, po by HPLC-MS analysis. Conditions: in vivo. It counts as ADME, organism-based. In outline:
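Rats fitted with jugular vein catheters for serial blood sampling. Compound dissolved in saline with 5% (v/v) DMSO and given as a single 10 mg/kg dose iv or po after an overnight fast, n = 5 per group. Plasma isolated at once and measured by HPLC with tandem MS detection. Parameters derived by noncompartmental fitting.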

The target in data set [3] is Serine/threonine-protein kinase MARK1 (Homo sapiens) (UniProt Q9P0L2). The data set can be described thus: Inhibition of recombinant human MARK1 (2 to end residues) at 1 uM using KKKVSRSGLYRSPSMPENLNRPR as substrate incubated for 40 mins in presence of [gamma-33P]-ATP by scintillation counting method relative to control.

The source made the active and inactive calls. The rule behind the calls is not given here.

Chain of Serine/threonine-protein kinase MARK1 (Homo sapiens) (Q9P0L2 whole entry, looked up): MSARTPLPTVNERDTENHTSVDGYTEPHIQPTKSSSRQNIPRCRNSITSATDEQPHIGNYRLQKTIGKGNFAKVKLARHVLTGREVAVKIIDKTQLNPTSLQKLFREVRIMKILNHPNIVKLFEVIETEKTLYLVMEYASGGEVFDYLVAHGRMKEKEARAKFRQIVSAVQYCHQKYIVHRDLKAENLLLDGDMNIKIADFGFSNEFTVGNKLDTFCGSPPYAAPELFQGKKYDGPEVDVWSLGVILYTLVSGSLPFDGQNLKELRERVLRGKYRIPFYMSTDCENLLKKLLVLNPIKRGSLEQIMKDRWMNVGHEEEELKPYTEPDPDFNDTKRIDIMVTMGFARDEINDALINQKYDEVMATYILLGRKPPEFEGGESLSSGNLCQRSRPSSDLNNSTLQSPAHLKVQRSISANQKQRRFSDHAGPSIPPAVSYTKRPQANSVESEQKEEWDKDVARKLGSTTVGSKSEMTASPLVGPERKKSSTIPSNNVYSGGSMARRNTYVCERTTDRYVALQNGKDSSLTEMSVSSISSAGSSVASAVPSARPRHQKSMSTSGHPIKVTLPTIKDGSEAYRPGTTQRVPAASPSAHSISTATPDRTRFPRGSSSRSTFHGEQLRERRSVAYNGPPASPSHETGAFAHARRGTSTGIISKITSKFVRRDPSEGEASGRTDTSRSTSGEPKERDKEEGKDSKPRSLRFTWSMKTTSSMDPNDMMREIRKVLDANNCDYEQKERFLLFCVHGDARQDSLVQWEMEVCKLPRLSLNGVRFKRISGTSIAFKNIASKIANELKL

As to `Cc1ccc(NC(=O)C2(C(=O)Nc3ccc(Nc4ncc(F)c(-c5cc(F)c6nc(C)n(C(C)C)c6c5)n4)cc3)CC2)cc1`, the inhibition entry in data set [1] is “Active”. This compound also gave an AUMCt in data set [2] of 21 mg/L.hr. In data set [3], the inhibition was 74%.
